Non-standard residues stand in square brackets, D forms with d. Residues, ends and D or L forms follow the SMILES beside them.
Legend:
Assay type in all cases: functional, cell-based
[1] = target: Melanocortin receptor 5 (Mus musculus) (UniProt P41149); assay: Inverse agonist activity at mouse melanocortin receptor 5 expressed in HEK293 cells assessed as decrease in cAMP accumulation at 160 nM after 2 hrs by AlphaScreen assay relative to control; parameters: scale not given: the % may be the effect or the level left
Procedure, shortened: (§1)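 In mouse MC5R-HEK293 cells, cAMP was measured by AlphaScreen after 2 h peptide exposure (10−4 to 10−13 M) at room temperature. Each replicate was normalized to its signal at 10−10 M. For sigmoidal curves, percent inverse agonism was the change from basal to the high-concentration plateau. Apparent potency was taken as the curve inflection point. Three independent experiments were run.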

[2] = target: T1, Melanocortin receptor 3 (Mus musculus, UniProt P33033); assay: Agonist activity at mouse melanocortin receptor 3 expressed in HEK293 cells assessed as increase in cAMP accumulation after 2 hrs by AlphaScreen assay
[3] = target: T1, Melanocortin receptor 3; assay: Antagonist activity at mouse melanocortin receptor 3 expressed in HEK293 cells assessed as inhibition of NDP-MSH-induced cAMP accumulation after 2 hrs by AlphaScreen assay; conditions: read-out: pA2 (converted)
[4] = target: T2, Melanocortin receptor 4 (Mus musculus, UniProt P56450); assay: Agonist activity at mouse melanocortin receptor 4 expressed in HEK293 cells assessed as increase in cAMP accumulation after 2 hrs by AlphaScreen assay
[5] = target: Melanocyte-stimulating hormone receptor (Mus musculus, UniProt Q01727); assay: Agonist activity at mouse melanocortin receptor 1 expressed in HEK293 cells assessed as increase in cAMP accumulation after 2 hrs by AlphaScreen assay
Procedure, shortened: (§2)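 Donor beads and biotin-cAMP in lysis buffer followed for 2 h. The AlphaScreen signal was read. EC50 came from nonlinear least-squares fits, duplicates, at least three independent experiments.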

[6] = target: T2, Melanocortin receptor 4; assay: Antagonist activity at mouse melanocortin receptor 4 expressed in HEK293 cells assessed as inhibition of NDP-MSH-induced cAMP accumulation after 2 hrs by AlphaScreen assay; conditions: read-out: pA2 (converted)
[7] = target: Melanocortin receptor 5 (Mus musculus) (UniProt P41149); assay: Inverse agonist activity at mouse melanocortin receptor 5 expressed in HEK293 cells assessed as decrease in cAMP accumulation at 250 nM after 2 hrs by AlphaScreen assay relative to control; parameters: scale not given: the % may be the effect or the level left; procedure, shortened: as §1
[8] = target: Melanocortin receptor 5 (Mus musculus) (UniProt P41149); assay: Inverse agonist activity at mouse melanocortin receptor 5 expressed in HEK293 cells assessed as decrease in cAMP accumulation at 140 nM after 2 hrs by AlphaScreen assay relative to control; parameters: scale not given: the % may be the effect or the level left; procedure, shortened: as §1
[9] = target: Melanocyte-stimulating hormone receptor (Mus musculus) (UniProt Q01727); assay: Agonist activity at mouse melanocortin receptor 1 expressed in HEK293 cells assessed as increase in cAMP accumulation at 100 uM after 2 hrs by AlphaScreen assay relative to control
Procedure, shortened: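 Cyclic peptides were dissolved in DMSO. Receptor-expressing HEK293 cells in IBMX-containing stimulation buffer (pH 7.4) were stimulated for 2 h at room temperature. cAMP was then detected by competitive AlphaScreen after a 2 h lysis/bead step. […] Values come from at least three independent experiments.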

[10] = target: Melanocortin receptor 5 (Mus musculus) (UniProt P41149); assay: Inverse agonist activity at mouse melanocortin receptor 5 expressed in HEK293 cells assessed as decrease in cAMP accumulation at 130 nM after 2 hrs by AlphaScreen assay relative to control; parameters: scale not given: the % may be the effect or the level left; procedure, shortened: as §1
[11] = target: Melanocortin receptor 5 (Mus musculus) (UniProt P41149); assay: Inverse agonist activity at mouse melanocortin receptor 5 expressed in HEK293 cells assessed as decrease in cAMP accumulation at 50 nM after 2 hrs by AlphaScreen assay relative to control; parameters: scale not given: the % may be the effect or the level left; procedure, shortened: as §1
[12] = target: Melanocyte-stimulating hormone receptor (Mus musculus) (UniProt Q01727); assay: Partial agonist activity at mouse melanocortin receptor 1 expressed in HEK293 cells assessed as increase in cAMP accumulation after 2 hrs by AlphaScreen assay relative to NDP
Procedure, shortened: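 Mouse MC1R stably expressed in HEK293 cells, stimulated for 2 hr at room temperature in the dark. Peptide at 10−4 to 10−13 M in HBSS/HEPES buffer with 0.5 mM IBMX and 0.1% BSA, pH 7.4; forskolin 10−4 M. AlphaScreen cAMP detection after lysis and a further 2 hr. Signal normalized to maximal NDP-MSH response.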

[13] = target: Melanocortin receptor 5 (Mus musculus, UniProt P41149); assay: Agonist activity at mouse melanocortin receptor 5 expressed in HEK293 cells assessed as increase in cAMP accumulation after 2 hrs by AlphaScreen assay; procedure, shortened: as §2
[14] = target: Melanocortin receptor 5 (Mus musculus) (UniProt P41149); assay: Inverse agonist activity at mouse melanocortin receptor 5 expressed in HEK293 cells assessed as decrease in cAMP accumulation at 60 nM after 2 hrs by AlphaScreen assay relative to control; parameters: scale not given: the % may be the effect or the level left; procedure, shortened: as §1

T1 sequence (P33033 whole entry): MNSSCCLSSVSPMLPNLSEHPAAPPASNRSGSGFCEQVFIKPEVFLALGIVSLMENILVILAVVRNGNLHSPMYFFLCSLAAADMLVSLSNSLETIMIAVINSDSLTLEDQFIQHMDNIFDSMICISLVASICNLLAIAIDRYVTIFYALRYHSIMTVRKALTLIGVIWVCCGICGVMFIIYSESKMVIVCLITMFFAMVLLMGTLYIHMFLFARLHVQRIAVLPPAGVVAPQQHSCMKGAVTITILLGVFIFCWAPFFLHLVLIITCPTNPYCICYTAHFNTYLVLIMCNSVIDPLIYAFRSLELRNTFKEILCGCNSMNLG
Melanocortin receptor 5 (Mus musculus), sequence (P41149 whole entry): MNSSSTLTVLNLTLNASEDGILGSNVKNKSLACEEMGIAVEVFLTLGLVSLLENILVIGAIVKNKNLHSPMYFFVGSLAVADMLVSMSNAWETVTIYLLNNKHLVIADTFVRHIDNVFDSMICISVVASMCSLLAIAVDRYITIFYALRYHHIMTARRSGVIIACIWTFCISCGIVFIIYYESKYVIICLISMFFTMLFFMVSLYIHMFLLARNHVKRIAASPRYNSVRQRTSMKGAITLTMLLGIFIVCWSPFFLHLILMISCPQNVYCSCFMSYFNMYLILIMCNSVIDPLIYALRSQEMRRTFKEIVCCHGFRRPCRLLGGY
T2 sequence (P56450 whole entry): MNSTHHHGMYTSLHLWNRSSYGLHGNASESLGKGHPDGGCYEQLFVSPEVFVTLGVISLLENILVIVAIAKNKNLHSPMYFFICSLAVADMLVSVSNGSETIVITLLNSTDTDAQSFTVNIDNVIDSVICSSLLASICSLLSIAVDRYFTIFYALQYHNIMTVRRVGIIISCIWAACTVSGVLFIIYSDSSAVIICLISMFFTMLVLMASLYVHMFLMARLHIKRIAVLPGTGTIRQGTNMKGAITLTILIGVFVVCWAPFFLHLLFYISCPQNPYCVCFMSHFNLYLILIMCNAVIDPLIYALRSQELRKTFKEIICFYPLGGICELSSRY
Melanocyte-stimulating hormone receptor, sequence (Q01727 whole entry): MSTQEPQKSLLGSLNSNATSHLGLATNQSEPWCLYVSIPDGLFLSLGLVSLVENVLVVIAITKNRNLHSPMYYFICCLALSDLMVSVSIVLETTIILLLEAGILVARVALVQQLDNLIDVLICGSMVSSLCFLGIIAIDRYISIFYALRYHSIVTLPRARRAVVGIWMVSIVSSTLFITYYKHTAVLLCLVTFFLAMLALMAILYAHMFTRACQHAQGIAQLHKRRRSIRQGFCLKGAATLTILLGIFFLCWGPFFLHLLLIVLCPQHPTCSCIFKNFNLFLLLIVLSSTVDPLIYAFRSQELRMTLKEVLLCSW
Melanocyte-stimulating hormone receptor (Mus musculus), sequence (Q01727 whole entry, looked up): as the sequence (Q01727 whole entry) above
Melanocortin receptor 5, sequence (P41149 whole entry): as the sequence (P41149 whole entry) above

Row | Compound | EC50 [2] | Kb [3] | EC50 [4] | EC50 [5] | Kb [6] | further results
1 | CCC1NC(=O)[C@H](Cc2ccccc2)NC(=O)[C@H](Cc2ccccc2)NC(=O)[C@H](CCCNC(=N)N)NC(=O)[C@@H]2CCCN2C(=O)[C@H]2CCCN2C(=O)[C@H](Cc2ccccc2)NC(=O)[C@H](C)NC1=O (some centres undefined) | > 100 µM | > 3160 nM | – | – | – | Activity [1]: 20%
2 | C[C@@H]1NC(=O)[C@H](C)NC(=O)[C@H](Cc2ccccc2)NC(=O)[C@H](Cc2ccccc2)NC(=O)[C@H](CCCNC(=N)N)NC(=O)[C@@H]2CCCN2C(=O)[C@H]2CCCN2C(=O)[C@H](Cc2ccccc2)NC1=O | > 100 µM | > 3160 nM | > 100 µM | > 100 µM | 47.9 nM | Activity [7]: 20%
3 | C[C@@H]1NC(=O)[C@H](CO)NC(=O)[C@H](Cc2ccccc2)NC(=O)[C@H](Cc2ccccc2)NC(=O)[C@H](CCCNC(=N)N)NC(=O)[C@@H]2CCCN2C(=O)[C@H]2CCCN2C(=O)[C@H](Cc2ccccc2)NC1=O | > 100 µM | 1260 nM | > 100 µM | > 100 µM | 20 nM | Activity [8]: 25%
4 | C[C@@H]1NC(=O)[C@H](CC(N)=O)NC(=O)[C@H](Cc2ccccc2)NC(=O)[C@H](Cc2ccccc2)NC(=O)[C@H](CCCNC(=N)N)NC(=O)[C@@H]2CCCN2C(=O)[C@H]2CCCN2C(=O)[C@H](Cc2ccccc2)NC1=O | – | – | – | – | – | Activity [9]: 25%; Activity [10]: 10%
5 | C[C@@H]1NC(=O)[C@H]([C@@H](C)O)NC(=O)[C@H](Cc2ccccc2)NC(=O)[C@H](Cc2ccccc2)NC(=O)[C@H](CCCNC(=N)N)NC(=O)[C@@H]2CCCN2C(=O)[C@H]2CCCN2C(=O)[C@H](Cc2ccccc2)NC1=O (cyclo(RFFTAF[dP]P)) | > 100 µM | 398 nM | > 100 µM | > 100 µM | 17.4 nM | Activity [11]: 20%
6 | N=C(N)NCCC[C@@H]1NC(=O)[C@@H]2CCCN2C(=O)[C@H]2CCCN2C(=O)[C@H](Cc2ccccc2)NC(=O)[C@H](Cc2c[nH]cn2)NC(=O)[C@H](CC(N)=O)NC(=O)[C@H](Cc2ccccc2)NC(=O)[C@H](Cc2ccccc2)NC1=O (cyclo(RFFNHF[dP]P)) | > 100 µM | > 3160 nM | > 100 µM | 2.6 µM | 851 nM | Activity [12]: 40%; EC50 [13]: > 100 µM
7 | C[C@@H]1NC(=O)[C@H](CN)NC(=O)[C@H](Cc2ccccc2)NC(=O)[C@H](Cc2ccccc2)NC(=O)[C@H](CCCNC(=N)N)NC(=O)[C@@H]2CCCN2C(=O)[C@H]2CCCN2C(=O)[C@H](Cc2ccccc2)NC1=O | > 100 µM | 302 nM | – | – | – | Activity [14]: 15%; Activity [9]: 30%
